# Assay results from PubChem BioAssay AID463111 (Johns Hopkins Ion Channel Center, 2010).
# Among all 310,000 compounds or so, about 2,800 (0.9%) were called active.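 Rule for the calls: active = B-score of the integrated calcium signal more than 4 SD below the library mean, with starting fluorescence not abnormally high; inactive = the rest.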 The sample as a whole holds a higher share of actives than the screen did.
# Experiment: RGS4 potentiators or activators, primary screen, cell-based, HEK293 M3R inducible RGS4, calcium flux (AID 463111);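 for B-score: negative B-score means reduced calcium response which marks RGS4 activation or potentiation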
# Settings: HEK293 M3R/inducible RGS4, carbachol calcium flux Fluo4, at 10 µM; stronger effect = lower value
# How it was run: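 System: HEK293 FlpIn-TREx cells, stable M3R, doxycycline-inducible RGS4. Timing: overnight RGS4 induction, 30 min dye load 37 °C, 20 min compound RT. Also added: carbachol, ECmax concentration. Measured by: Fluo4 fluorescence kinetic imaging of calcium. Evaluation: integrated calcium ratio converted to B score.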
row,SMILES,B-score
1,CCCCCn1c(=O)c(C(=O)NCc2ccccc2)c(O)c2ccccc21,inactive
2,COc1cccc(CN2CCCC(C(=O)c3ccccc3SC)C2)c1O (stereo not given),inactive
3,CC(C)Oc1cccc(C(=O)C2CCCN(C3CCOCC3)C2)c1 (stereo not given),-7.9 (active)
4,COc1ccc(-c2nn(CCC#N)cc2C(=O)O)cc1,inactive
5,CCOC(=O)C1(Cc2ccc(Cl)cc2)CCN(C(C)CCn2cccn2)CC1 (stereo not given),inactive
6,C=CC12CN(C)[C@@H]3C4CO[C@H](C[C@H]41)[C@]1(C(=O)Nc4ccccc41)[C@@H]32 (stereo not given in full),-8.82 (active)
7,CCCCCn1c(=O)c(C(=O)Nc2c(C)n(C)n(-c3ccccc3)c2=O)c(O)c2ccccc21,-7.47 (active)
8,Cc1ccsc1C(=O)C1CCCN(Cc2ccc(O)cc2)C1 (stereo not given),inactive
9,Cc1ccc(CN2CCCC(C(=O)c3ccc4c(c3)OCO4)C2)cc1C (stereo not given),-7.27 (active)
10,CCC(C)n1c(O)c(/C=N/Nc2nc3c(c(=O)n(C)c(=O)n3C)n2C)c(=O)[nH]c1=S (stereo not given),inactive
11,CCCCn1c(=O)c(C(=O)Nc2ccccc2Cl)c(O)c2ccccc21,inactive
12,OC(Cn1c2ccccc2c2ccccc21)C[n+]1ccccc1 (stereo not given),inactive
13,CCN(CC)P(=O)(Oc1cccc(C)c1)N(CC)CC,inactive
14,O=C(O)CCn1cc(C=C2C(=O)NC(=S)NC2=O)c(-c2cccc(Br)c2)n1,inactive
15,O=C(Cc1ccc(Cl)cc1)NCCN1CCN(C(=O)Cc2ccc(Cl)cc2)CC1,inactive
16,COc1ccc(C(=O)C2CCCN(Cc3ccc(C)s3)C2)cc1OC (stereo not given),inactive
17,O=C1CC(=O)N(Cc2ccccc2)C(=O)N1CCCCCCN1C(=O)CC(=O)N(Cc2ccccc2)C1=O,inactive
18,CN1CCN(/N=C/c2c[nH]c3ccccc23)CC1,inactive
19,O=C(Nc1cccc(OC(=O)N2CCCCC2)c1)N1CCOCC1,inactive
20,Cc1cccc(-n2c(O)c(/C=N/N3CCOCC3)c(=O)[nH]c2=S)c1,inactive
21,CCNc1nc2[nH]c(=O)c3c(c2s1)OC(N)=C(C#N)C3c1cccs1 (stereo not given),inactive
22,CC(c1ccccc1)(c1ccccc1)c1ccncc1,inactive
23,COc1cc(-n2c(=S)[nH]c3ccc(C)cc3c2=O)c(Cl)cc1Cl,inactive
24,Cc1cccc(OP(=O)(Oc2cccc(C)c2)OC(c2ccccc2)C(F)(F)F)c1 (stereo not given),-7.67 (active)
25,CCOc1ccc(C2SCC(=O)Nc3c2c(C)nn3C2CCOC(C)(C)C2)cc1 (stereo not given),inactive
